# Screens (PubChem)
# SUMO1 PPI mod = alters human SUMO1 binding to SIM partners; inhibition, % at 20 µM; SUMO1 binding to a labelled peptide, TR-FRET, 1 h; hit rate 0.33% among 360,000; P63165; in the data active = inhibition above about 37%
# Scp-1 inhibitor = blocks human Scp-1 phosphatase activity; Q9GZU7; Recombinant Scp1, phosphopeptide, malachite green phosphate absorbance; inhibition, % at 20 µM; hit rate 0.88% among 340,000; AID 493091;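 active = inhibition above about 50% at 20 µM, limit read from the data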;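 note: plate controls were DMSO wells with enzyme for no effect and wells lacking enzyme for full effect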
#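 Material: truncated SCP-1 phosphatase (76-261aa) / Buffer or medium: 50 mM Tris acetate pH 5.5, 0.005% Tween-20, 10 mM MgCl2 / Compound dosing: one concentration, 20 µM, with 1.0% DMSO / Incubation: 45 min room-temperature reaction, 5 min colour, 30 min stabiliser / Detection: colorimetric free-phosphate detection, absorbance 630 nm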
# DNMT1 inh = DNMT1 (human) enzyme inhibition; hit rate 0.83% among 360,000; inhibition (reported as % activation of signal), % at 10 µM; DNMT1 molecular beacon, Hinp1I cleavage, fluorescence
# STEP inh = inhibitors of human striatal-enriched phosphatase STEP | P54829 | hit rate 0.25% among 360,000 | recombinant STEP, OMFP fluorogenic substrate, fluorescence | inhibition, % at 20 µM;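 active = inhibition at 20 µM, scaled per plate between control wells, above about 37%, limit read from the data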;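 note: 0% = DMSO with enzyme and substrate and 100% = substrate only without enzyme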
#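 Assay system: isolated STEP enzyme / Timing: 20 min at room temperature, dark / Doses: 20 µM, 1% DMSO / Technique: fluorescence intensity, excitation 480 nm, emission 540 nm / Reagent: fluorogenic phosphatase substrate OMFP at 25 µM final / Measure: percent inhibition scaled to no-enzyme and uninhibited-enzyme controls, plate-pattern corrected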
# LMPTP inh = LMPTP (human) inhibition; hit rate 0.22% among 360,000; recombinant LMPTP-A, OMFP fluorogenic substrate, fluorescence intensity; inhibition, % at 20 µM; AID 651560;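 active = compounds that cut the enzyme signal by at least half of the control window in the single-dose screen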;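 note: plate controls were DMSO wells with enzyme plus substrate for no effect and substrate without enzyme for full effect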
#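 Test system – LMPTP-A enzyme · Amount – LMPTP-A at 0.625 nM final in the reaction · Buffer or medium – Bis-Tris pH 6.0, DTT, detergent · Reagent – OMFP 400 µM · Doses – single 20 µM dose · Schedule – reaction 50 min, room temperature, dark · Detection – fluorescence intensity of OMFP turnover product · Evaluation – percent inhibition versus substrate-only and uninhibited controls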
# CSN deneddyl inh = blocks human CSN-mediated cullin deneddylation | hit rate 0.38% among 360,000 | Q92905 | AID 651999 | inhibition, % at 12.5 µM | Purified CSN, SCF-Nedd8-OG deneddylation, fluorescence polarization;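 active = pattern-corrected inhibition above about 35%, with an unprinted fluorescence ratio check between 0.5 and 1.5, limit read from the data, passing the limit was not always enough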;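 note: 0% = enzyme with substrate and 100% = substrate without enzyme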
#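 Assay system: purified human Csn5 enzyme expressed in HEK293T cells; Input: 0.24 nM Csn5 enzyme, final concentration; Reagent: 10 nM SCFSkp2-Nedd8OG; Compound dosing: 12.5 µM single point; Times: reaction 90 min, room temperature; Technique: fluorescence polarization readout.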
# CSN5 deneddyl = validation of inhibitors of human CSN-mediated cullin deneddylation. shares compounds with CSN deneddyl inh. Csn5 deneddylation of SCF-Nedd8OG, fluorescence polarization, 90 min. inhibition, % at 16.6 µM. hit rate 62% among 540;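 note: 0% = DMSO with enzyme and 100% = no enzyme wells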
# MMP-2 counter = counter-screen for CSN deneddylation inhibitors: human MMP-2 inhibition. recombinant MMP-2, FRET substrate fluorescence, 60 min. inhibition, % at 16.6 µM. hit rate 33% among 540. shares compounds with CSN deneddyl inh;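 active = corrected plate-normalized z-score of 5 or more, or -5 or less, or inhibition of 15% or more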;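 note: plate controls were DMSO wells with enzyme for no effect and buffer wells lacking MMP-2 for full effect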
# Thrombin cntr = blocks bovine thrombin in a CSN deneddylation counter-screen; shares compounds with CSN deneddyl inh; bovine thrombin cleavage of Ub4-pepOG, fluorescence polarization; inhibition, % at 16.6 µM; hit rate 49% among 540; AID 720656;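 active = inhibition at or above a set limit, with a fluorescence interference ratio between 0.5 and a set maximum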
# Numbers without * were called inactive; · = no result shown. Compounds with a hit are over-represented: about 1.9% of the library has one in this group of screens. Cut-off read from the data, not from the text of the source, unless noted: active = inhibition above about 50%; inactive = the rest.
SMILES,SUMO1 PPI mod,Scp-1 inhibitor,DNMT1 inh,STEP inh,LMPTP inh,CSN deneddyl inh,CSN5 deneddyl,MMP-2 counter,Thrombin cntr
C[C@H](CO)N1C[C@H](C)[C@@H](CN(C)C(=O)Nc2ccc(C(F)(F)F)cc2)Oc2ccc(NC(=O)Nc3ccc(C(F)(F)F)cc3)cc2C1=O,9,-18,-44,-1,4,-2,·,·,·
CC(C)CC(=NNC(=O)c1ccncc1)c1cc(Cl)ccc1O,-2,3,-1,-1,1,63*,71*,-51*,46*
O=C1NC(=S)S/C1=C/c1ccc(OC(=O)c2ccco2)cc1,0,-7,3,-2,-7,41*,69*,19*,36*
CN(C)S(=O)(=O)c1ccc2c(c1)/C(=C/c1cc3c([nH]1)CCCC3)C(=O)N2,-11,-14,-8,-15,5,54*,75*,-11,37
Cc1ccnc2nc(C(=O)OCC(=O)c3ccc(NC(=O)CC(C)C)cc3)nn12,0,27,-8,1,2,1,·,·,·
O=C1/C(=C\c2cc(Br)cc(Br)c2O)SC(=S)N1Cc1ccccc1,18,7,65*,10,10,46*,97*,7,13
O=c1oc2cc(OCc3ccc([N+](=O)[O-])cc3)ccc2c2c1CCCC2,-7,-6,15,-2,1,7,·,·,·
O=C(COC(=O)CNC(=O)c1ccc(F)cc1)Nc1cccc(S(=O)(=O)N2CCCC2)c1,5,-10,1,-1,0,2,·,·,·
COC(=O)[C@@]12C[C@@H](CC(=O)N3CCN(C(=O)C4CC4)CC3)C(=O)N(Cc3ccc4c(c3)OCO4)C1=CCC(C)(C)C2,-5,·,·,·,-1,2,·,·,·
CCOc1cc(/C=C2/SC(=S)N(Cc3ccccc3)C2=O)ccc1O,-7,-6,-11,-2,3,42*,59*,-3,85*
N#Cc1c(-c2ccccc2)c(C#N)c2nc3ccccc3n2c1N,-5,-1,-20,-1,1,8,·,·,·
COC(=O)[C@]12CCCCC=C1N(Cc1ccc(Cl)cc1Cl)C(=O)[C@H](CC(=O)N1CCCC1)C2,4,·,·,·,1,-3,·,·,·
N#C/C(=C/c1ccc(N2CCOCC2)o1)C(=O)NC1CCCCC1,-25,0,21,0,8,103*,120*,-5,88*
